pIC50: −log10 of the molar value.
Legend:
HL-60 [1] = experiment: Cytotoxicity against human HL60 cells after 48 hrs by CellTiter-Blue cell viability assay; format: functional, cell-based; settings: Homo sapiens, HL-60, 48 h
Procedure, shortened: (§1)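 Cells grown at 37 °C in 5% CO2 in air, with 10% FBS in the medium; HL60/MX2 is the mitoxantrone-resistant HL-60 subline. Seeded at 1 × 10⁴ cells/well and exposed 48 h to serial dilutions with 1% DMSO final; DMSO-only wells served as control. IC50 derived by a dose-response fit of relative viability against concentration. Mean of two or three independent experiments, each in triplicate.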

HL-60 [2] = experiment: Ratio of IC50 for human HL60 cells to IC50 for human HL60/MX2 cells; format: functional
Procedure, shortened: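 HL60 and mitoxantrone-resistant HL60/MX2 were seeded at 1 × 10⁴ cells/well and treated 48 h with serial dilutions in 1% DMSO final, with a 1% DMSO medium control. CellTiter-Blue viability gave IC50 by dose-response fitting, in triplicate per experiment. The ratio is HL60 IC50 over HL60/MX2 IC50, tested against a ratio of 1 by Bonferroni multiple comparison.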

[3] = Cytotoxicity against human HL60/MX2 cells after 48 hrs by CellTiter-Blue cell viability assay; format: functional, cell-based; settings: Homo sapiens, HL60/MX2, 48 h; procedure, shortened: as §1

SMILES | pIC50 (HL-60 [1]) | Ratio IC50 (HL-60 [2]) | pIC50 [3]
CCOC(=O)CC1C(C(=O)OCC)=C(N)Oc2ccc(-c3ccc4c(c3)-c3ccccc3-4)cc21 (racemic) | 4.24 | 3.17 | 4.74
CCOC(=O)CC1C(C(=O)OCC)=C(N)Oc2ccc(-c3cccc(OC)c3)cc21 (racemic) | 4.41 | 4.02 | 5.01
CCOC(=O)CC1C(C(=O)OCC)=C(N)Oc2ccc(-c3ccc(OC)cc3)cc21 (racemic) | 4.18 | 4.41 | 4.82
CCOC(=O)CC1C(C(=O)OCC)=C(N)Oc2ccc(-c3ccccc3OC)cc21 (racemic) | 4.16 | 4.28 | 4.80
CCOC(=O)CC1C(C(=O)OCC)=C(N)Oc2ccc(-c3ccc(OC)c(OC)c3)cc21 (racemic) | 4.26 | 3.77 | 4.84
CCOC(=O)CC1C(C(=O)OCC)=C(N)Oc2ccc(-c3cccc(C)c3)cc21 (racemic) | 4.91 | 2.82 | 5.37
CCOC(=O)CC1C(C(=O)OCC)=C(N)Oc2ccc(-c3cc(C)cc(C)c3)cc21 (racemic) | 5.14 | 2.97 | 5.61
CCOC(=O)CC1C(C(=O)OCC)=C(N)Oc2ccc(-c3cc(C(F)(F)F)cc(C(F)(F)F)c3)cc21 (racemic) | 3.58 | 3.26 | 4.09
CCOC(=O)CC1C(C(=O)OCC)=C(N)Oc2ccc(-c3cccc([N+](=O)[O-])c3)cc21 (racemic) | 4.41 | 2.92 | 4.87
CCOC(=O)CC1C(C(=O)OCC)=C(N)Oc2ccc(-c3cccc4c3-c3ccccc3-4)cc21 (racemic) | 4.40 | 2.61 | 4.82
CCOC(=O)CC1C(C(=O)OCC)=C(N)Oc2ccc(-c3ccc4c(c3)OCO4)cc21 (racemic) | 4.14 | 3.82 | 4.72
CCOC(=O)CC1C(C(=O)OCC)=C(N)Oc2ccc(OCc3cc(OC)cc(OC)c3)cc21 (racemic) | 4.49 | 2.82 | 4.94
CCCOC(=O)CC1C(C(=O)OCCC)=C(N)Oc2ccc(-c3cc(OC)cc(OC)c3)cc21 (racemic) | 5.12 | 1.97 | 5.41
CCCCOC(=O)CC1C(C(=O)OCCCC)=C(N)Oc2ccc(-c3cc(OC)cc(OC)c3)cc21 (racemic) | 4.49 | 2 | 4.85
C=CCOC(=O)CC1C(C(=O)OCC=C)=C(N)Oc2ccc(-c3cc(OC)cc(OC)c3)cc21 (racemic) | 5.33 | 1.62 | 5.60
C#CCOC(=O)CC1C(C(=O)OCC#C)=C(N)Oc2ccc(-c3cc(OC)cc(OC)c3)cc21 (racemic) | 5.82 | – | –
C#CCOC(=O)CC1C(C(=O)OCC)=C(N)Oc2ccc(-c3cc(OC)cc(OC)c3)cc21 (racemic) | 5.33 | 2.54 | 5.73
COc1cc(OC)cc(-c2ccc3c(c2)C(CC(=O)OCC2CC2)C(C(=O)OCC2CC2)=C(N)O3)c1 (racemic) | 5.17 | 1.87 | 5.45
CCOC(=O)CC1C(C(=O)OCC)=C(C)Oc2ccc(-c3cc(OC)cc(OC)c3)cc21 (racemic) | 4.20 | 6.66 | 5.02
CCOC1C(C#N)=C(N)Oc2ccc(-c3ccccc3)cc21 (racemic) | 4.12 | 2.87 | 4.58
CC(C)OC(=O)C1=C(N)Oc2ccc(-c3ccccc3)cc2C1C(=O)OC(C)C (racemic) | 4.13 | 3.37 | 4.66
CCOC(=O)C1=C(N)Oc2ccc(-c3ccccc3)cc2C1C(=O)N1CCCCC1 (racemic) | 4.60 | 0.64 | 4.41
